Columns and labels:
Hepatocyte = assay: Cytotoxicity against mouse primary hepatocytes assessed as fold change in capase3/7 activity by Caspase-Glo 3/7 assay relative to DMSO; type: cell-based
[1] = (§1) Drug metabolism in CD1 mouse adipose assessed as monoacylglycerol conjugate formation at 6 mg/kg, ip dosed once daily for 3 days followed by dosing of 1:1 mixtures of 2-(2-(Carboxy-13C)ethyl)-4-methyl-5-propylfuran-3-carboxylic-2-13C Acid and test compound on day 4 and 5 measured 1 hr post dose on day 5 by HPLC-MS analysis; type: ADME, organism-based, Adipose tissue; details: in vivo
How it was run: (§2)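 Mice received CMPF 6 mg/kg intraperitoneally for three days, then 1:1 labeled/unlabeled CMPF mixtures on days four and five. On day five they were euthanized 1 h post-dose, and plasma, adipose, muscle and liver were collected. Samples were analysed by HPLC-MS, with MS/MS of product ions. Metabolites were identified by the distinctive isotope patterns from the 1:1 label mixture.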

Plasma [2] = assay: (§3) Drug metabolism in CD1 mouse plasma assessed as glycerol conjugate formation at 6 mg/kg, ip dosed once daily for 3 days followed by dosing of 1:1 mixtures of 2-(2-Carboxyethyl)-4-methyl-5-propyl-(3-13C-furan)-3-13Ccarboxylateand test compound on day 4 and 5 measured 1 hr post dose on day 5 by HPLC-MS analysis; type: ADME, organism-based; details: in vivo
How it was run: (§4)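 CMPF given 6 mg/kg i.p. once daily for three days. On days four and five, 1:1 mixtures of stable-isotope-labelled and unlabelled CMPF were dosed. Mice were killed 1 h after the day-five dose. Plasma, adipose, muscle and liver were collected and analysed by HPLC-MS (MS/MS for product ions). Metabolites were identified by their distinctive isotope patterns from the labelled/unlabelled mixture.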

[3] = as §1, with “2-(2-Carboxyethyl)-4-methyl-5-(1-propyl-1-13C)furan-3-carboxylic” for “2-(2-(Carboxy-13C)ethyl)-4-methyl-5-propylfuran-3-carboxylic-2-13C”; type: ADME, organism-based, Adipose tissue; details: in vivo; how it was run: as §2
Plasma [4] = assay: as §1, with “plasma” for “adipose”, “glucuronide” for “monoacylglycerol”; type: ADME, organism-based; details: in vivo; how it was run: as §4
Liver [5] = assay: as §1, with “liver” for “adipose”, “oxidative metabolites” for “monoacylglycerol conjugate”; type: ADME, organism-based; details: in vivo; how it was run: as §2
Liver [6] = assay: as §1, with “liver” for “adipose”, “diacylglycerol” for “monoacylglycerol”; type: ADME, organism-based; details: in vivo; how it was run: as §2
[7] = Suppression of KCl-stimulated insulin secretion in mouse pancreatic islet at 200 uM incubated for 24 hrs followed by KCl stimulation for 20 mins by HTRF assay; type: ADME, cell-based
How it was run: (§5)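 Mouse islets treated with compounds at 200 µM. Insulin secretion was then measured under low- and high-glucose GSIS conditions and under KCl stimulation, and intracellular insulin content was measured. Mean of n = 4-5 experiments with SEM.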

[8] = (§6) Drug metabolism in CD1 mouse adipose assessed as loss of C2 carboxyl during fragmentation at 6 mg/kg, ip dosed once daily for 3 days followed by dosing of 1:1 mixtures of 2-(2-Carboxyethyl)-4-methyl-5-propyl-(3-13C-furan)-3-13Ccarboxylate and test compound on day 4 and 5 measured 1 hr post dose on day 5 by HPLC-MS analysis; type: ADME, organism-based, Adipose tissue; details: in vivo; how it was run: as §2
Plasma [9] = assay: as §3, with “2-(2-(Carboxy-13C)ethyl)-4-methyl-5-propylfuran-3-carboxylic-2-13C Acid and” for “2-(2-Carboxyethyl)-4-methyl-5-propyl-(3-13C-furan)-3-13Ccarboxylateand”; type: ADME, organism-based; details: in vivo; how it was run: as §4
[10] = Volume of distribution in mouse at 1 mg/kg, iv; type: ADME, organism-based; details: in vivo
How it was run: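 Mouse pharmacokinetics after single intravenous CMPF dosing at 1 or 3 mg/kg. Plasma exposure was followed over time to derive AUC, C0, terminal half-life, clearance and volume of distribution.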

Plasma [11] = assay: Drug metabolism in CD1 mouse plasma assessed as glucuronide conjugate formation at 6 mg/kg, ip dosed once daily for 3 days followed by dosing of 1:1 mixtures of 2-(2-Carboxyethyl)-4-methyl-5-propyl-(3-13C-furan)-3-13Ccarboxylate and test compound on day 4 and 5 measured 1 hr post dose on day 5 by HPLC-MS analysis; type: ADME, organism-based; details: in vivo; how it was run: as §4
Plasma [12] = assay: as §3, with “monoacylglycerol” for “glycerol”; type: ADME, organism-based; details: in vivo; how it was run: as §4
Liver [13] = assay: as §3, with “liver” for “plasma”, “diacylglycerol” for “glycerol”; type: ADME, organism-based; details: in vivo; how it was run: as §2
[14] = (§7) Drug metabolism in CD1 mouse muscle assessed as diacylglycerol conjugate formation at 6 mg/kg, ip dosed once daily for 3 days followed by dosing of 1:1 mixtures of 2-(2-Carboxyethyl)-4-methyl-5-(1-propyl-1-13C)furan-3-carboxylic Acid and test compound on day 4 and 5 measured 1 hr post dose on day 5 by HPLC-MS analysis; type: ADME, organism-based, Muscle tissue; details: in vivo; how it was run: as §2
[15] = as §1, with “glycerol” for “monoacylglycerol”; type: ADME, organism-based, Adipose tissue; details: in vivo; how it was run: as §2
[16] = Initial plasma concentration in mouse at 6 mg/kg, iv; type: ADME, organism-based
Plasma [17] = assay: as §1, with “plasma” for “adipose”, “2-(2-Carboxyethyl)-4-methyl-5-(1-propyl-1-13C)furan-3-carboxylic” for “2-(2-(Carboxy-13C)ethyl)-4-methyl-5-propylfuran-3-carboxylic-2-13C”; type: ADME, organism-based; details: in vivo; how it was run: as §4
[18] = (§8) Drug metabolism in CD1 mouse adipose assessed as oxidative metabolites formation at 6 mg/kg, ip dosed once daily for 3 days followed by dosing of 1:1 mixtures of 2-(2-Carboxyethyl)-4-methyl-5-(1-propyl-1-13C)furan-3-carboxylic Acid and test compound on day 4 and 5 measured 1 hr post dose on day 5 by HPLC-MS analysis; type: ADME, organism-based, Adipose tissue; details: in vivo; how it was run: as §2
Plasma [19] = assay: as §6, with “plasma” for “adipose”; type: ADME, organism-based; details: in vivo; how it was run: as §4
[20] = as §8, with “muscle” for “adipose”, “2-(2-(Carboxy-13C)ethyl)-4-methyl-5-propylfuran-3-carboxylic-2-13C” for “2-(2-Carboxyethyl)-4-methyl-5-(1-propyl-1-13C)furan-3-carboxylic”; type: ADME, organism-based, Muscle tissue; details: in vivo; how it was run: as §2
Plasma [21] = assay: Plasma concentration in human; type: ADME, cell-free
Plasma [22] = assay: as §7, with “plasma” for “muscle”; type: ADME, organism-based; details: in vivo; how it was run: as §4
[23] = Drug excretion in human urine assessed as CMPF formation; type: ADME
Liver [24] = assay: as §6, with “liver” for “adipose”; type: ADME, organism-based; details: in vivo; how it was run: as §2
[25] = (§9) Drug metabolism in CD1 mouse muscle assessed as oxidative metabolites formation at 6 mg/kg, ip dosed once daily for 3 days followed by dosing of 1:1 mixtures of 2-(2-Carboxyethyl)-4-methyl-5-propyl-(3-13C-furan)-3-13Ccarboxylateand test compound on day 4 and 5 measured 1 hr post dose on day 5 by HPLC-MS analysis; type: ADME, organism-based, Muscle tissue; details: in vivo; how it was run: as §4
[26] = as §1, with “muscle” for “adipose”; type: ADME, organism-based, Muscle tissue; details: in vivo; how it was run: as §2
[27] = Suppression of glucose-stimulated insulin secretion in mouse pancreatic islet at 200 uM incubated for 24 hrs followed by glucose stimulation for 20 mins by HTRF assay; type: ADME, cell-based; how it was run: as §5
Liver [28] = assay: as §9, with “liver” for “muscle”; type: ADME, organism-based; details: in vivo; how it was run: as §2
Liver [29] = assay: as §1, with “liver” for “adipose”; type: ADME, organism-based; details: in vivo; how it was run: as §2

- Drug metabolism [1]: Metabolite_Notdetected
- Drug metabolism (Plasma [2]): Metabolite_Notdetected
- Drug metabolism [3]: Metabolite_Notdetected
- Drug metabolism (Plasma [4]): Metabolite_Detected
- Drug metabolism (Liver [5]): Metabolite_Notdetected
- Drug metabolism (Liver [6]): Metabolite_Notdetected
- Drug metabolism [8]: Metabolite_Detected
- Drug metabolism (Plasma [9]): Metabolite_Notdetected
- Vd [10]: 0.2 L/kg
- Drug metabolism (Plasma [11]): Metabolite_Detected
- Drug metabolism (Plasma [12]): Metabolite_Notdetected
- Drug metabolism (Liver [13]): Metabolite_Notdetected
- Drug metabolism [14]: Metabolite_Notdetected
- Drug metabolism [15]: Metabolite_Notdetected
- C0 [16]: 200 to 250 µM
- Drug metabolism (Plasma [17]): Metabolite_Notdetected
- Drug metabolism [18]: Metabolite_Notdetected
- Drug metabolism (Plasma [19]): Metabolite_Detected
- Drug metabolism [20]: Metabolite_Notdetected
- concentration (Plasma [21]): 20 to 40 µM
- Drug metabolism (Plasma [22]): Metabolite_Notdetected
- Drug excretion [23]: 1 to 5 mg/day
- Drug metabolism (Liver [24]): Metabolite_Detected
- Drug metabolism [25]: Metabolite_Notdetected
- Drug metabolism [26]: Metabolite_Notdetected
- Drug metabolism (Liver [28]): Metabolite_Notdetected
- Drug metabolism (Liver [29]): Metabolite_Notdetected
SMILES: CCCc1oc(CCC(=O)O)c(C(=O)O)c1C
- fold change (FC) (Hepatocyte): 0.7 to 0.8
- Activity [7]: Toxic
- Activity [27]: Toxic

From ChEMBL document CHEMBL4004837, “Synthesis and Characterization of Urofuranoic Acids: In Vivo Metabolism of 2-(2-Carboxyethyl)-4-methyl-5-propylfuran-3-carboxylic Acid (CMPF) and Effects on in Vitro Insulin Secretion” (J Med Chem, 2017)
